# Source: publication PMC3677027 (The Biochemical journal, 2012)
# “Also recorded” adds a separate entry of the source. Ends that are not written are not given here.
# B1: ephrin-A5: natural ephrin ligand of EphA4, used as Fc fusion (R&D Systems) (protein)
# chain: QDPGSKAVADRYAVYWNSSNPRFQRGDYHIDVCINDYLDVFCPHYEDSVPEDKTERYVLYMVNFDGYSACDHTSKGFKRWECNRPHSPNGPLKFSEKFQLFTPFSLGFEFRPGREYFYISSAIPDNGRRSCLKLKVFVRPTNSCMKTIGVHDRVFDVNDKVENSLEPADDTVHESAEPSRGEN
# modifications: left off: Fc, end not stated, kept
# Columns and labels:
# [1] = target: EphA4 AP (Homo sapiens, UniProt P54764); assay: ELISA inhibition of EphA4 AP binding to immobilized ephrin-A5 Fc; conditions: for IC50 value relative to unmodified KYL (in words): KYL alanine scan, ELISA, 0.05 nM EphA4 AP, ephrin-A5 Fc immobilized
# Sequence of EphA4 AP (P54764 30-209 limits assumed): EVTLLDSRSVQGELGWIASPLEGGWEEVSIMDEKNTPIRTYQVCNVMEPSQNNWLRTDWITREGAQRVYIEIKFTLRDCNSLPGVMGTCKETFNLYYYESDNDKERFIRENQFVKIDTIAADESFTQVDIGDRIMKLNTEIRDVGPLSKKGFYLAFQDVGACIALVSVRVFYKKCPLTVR
# How it was run: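 Peptides (purity ≥85%) were made as 10 mM DMSO stocks and tested at varied concentrations. Each was incubated for 3 h with 0.05 nM EphA4 AP in protein A wells precoated with 1 µg/ml ephrin-A5 Fc. Bound AP was quantified with p-nitrophenyl phosphate substrate in SEAP buffer, read as absorbance at 405 nm, and inhibition was computed from that signal.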
# [2] = Peptide stability in mouse serum; format: in vitro ADME; conditions: 37°C, ELISA read-out of residual antagonistic activity
# How it was run: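 Peptide at 100, 200 or 500 µM (depending on peptide) was held in mouse serum at 37 °C and sampled over time. Samples were diluted 1:20 into protein A wells carrying 1 µg/ml ephrin-A5 Fc, with 0.05 nM EphA4 AP, for 30 min at 4 °C. Bound AP was read as OD405 and normalised: peptide-free serum = 0, unincubated peptide = 1.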
# [3] = target: EphA4 ephrin-binding domain (residues 29-209) (human, UniProt P54764-1 29-209); assay: ITC
# Sequence of EphA4 ephrin-binding domain (residues 29-209) (P54764 29-209): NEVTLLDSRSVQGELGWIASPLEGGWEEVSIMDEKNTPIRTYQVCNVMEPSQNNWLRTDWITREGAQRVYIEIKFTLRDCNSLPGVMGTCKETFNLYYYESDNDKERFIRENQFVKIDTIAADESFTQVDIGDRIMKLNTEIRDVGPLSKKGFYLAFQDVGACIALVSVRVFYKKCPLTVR
# [4] = target: EphA4 Fc (UniProt Q03137 20-547); assay: ELISA
# Sequence of EphA4 Fc (Q03137 20-547): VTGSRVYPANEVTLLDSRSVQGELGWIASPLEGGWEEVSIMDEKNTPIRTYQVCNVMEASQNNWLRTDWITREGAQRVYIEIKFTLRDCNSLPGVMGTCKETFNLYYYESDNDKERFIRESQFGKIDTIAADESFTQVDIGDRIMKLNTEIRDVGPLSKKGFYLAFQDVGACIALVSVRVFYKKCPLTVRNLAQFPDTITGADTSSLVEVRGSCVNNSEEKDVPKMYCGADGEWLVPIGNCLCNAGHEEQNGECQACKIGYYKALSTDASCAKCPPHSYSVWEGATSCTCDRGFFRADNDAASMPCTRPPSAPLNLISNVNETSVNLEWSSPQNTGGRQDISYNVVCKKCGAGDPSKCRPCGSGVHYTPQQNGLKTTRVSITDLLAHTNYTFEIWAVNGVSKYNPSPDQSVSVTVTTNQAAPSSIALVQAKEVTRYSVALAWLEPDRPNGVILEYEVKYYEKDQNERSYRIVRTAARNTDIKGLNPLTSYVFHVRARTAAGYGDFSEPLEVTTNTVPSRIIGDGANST
# [5] = target: T76A EphA4 AP mutant (Homo sapiens, UniProt P54764, T104A); assay: ELISA binding to immobilized ephrin-A5 Fc
# Sequence of T76A EphA4 AP mutant (P54764 30-209 T104A): as the sequence (P54764 30-209 limits assumed) above, with T75A counted along it
# How it was run: (§1)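 Wild-type and mutant human EphA4 ephrin-binding domain–AP fusions were secreted from transfected HEK293T cells into Opti-MEM, and the medium was concentrated about 50-fold. Protein amount was estimated from AP activity. Ephrin-A5 Fc was captured at 0.5 µg/ml on protein A wells (1 h, RT, TBS/0.01% Tween 20), then EphA4 AP was added for 1 h. Bound AP was read with pNPP in SEAP buffer (pH 9.8) at OD405, minus Fc-only wells.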
# [6] = target: Q43A EphA4 AP mutant (Homo sapiens, UniProt P54764, Q71A); assay: ELISA binding to immobilized ephrin-A5 Fc
# Sequence of Q43A EphA4 AP mutant (P54764 30-209 Q71A): as the sequence (P54764 30-209 limits assumed) above, with Q42A counted along it
# How it was run: as §1
# [7] = target: G132V EphA4 AP mutant (Homo sapiens, UniProt P54764, G160V); assay: ELISA binding to immobilized ephrin-A5 Fc
# Sequence of G132V EphA4 AP mutant (P54764 30-209 G160V): as the sequence (P54764 30-209 limits assumed) above, with G131V counted along it
# How it was run: as §1
# [8] = target: S30A EphA4 AP mutant (Homo sapiens, UniProt P54764, S58A); assay: ELISA binding to immobilized ephrin-A5 Fc
# Sequence of S30A EphA4 AP mutant (P54764 30-209 S58A): as the sequence (P54764 30-209 limits assumed) above, with S29A counted along it
# How it was run: as §1
# [9] = target: I131A EphA4 AP mutant (Homo sapiens, UniProt P54764, I159A); assay: ELISA binding to immobilized ephrin-A5 Fc
# Sequence of I131A EphA4 AP mutant (P54764 30-209 I159A): as the sequence (P54764 30-209 limits assumed) above, with I130A counted along it
# How it was run: as §1
# [10] = target: I31A EphA4 AP mutant (Homo sapiens, UniProt P54764, I59A); assay: ELISA binding to immobilized ephrin-A5 Fc
# Sequence of I31A EphA4 AP mutant (P54764 30-209 I59A): as the sequence (P54764 30-209 limits assumed) above, with I30A counted along it
# How it was run: as §1
# [11] = target: D33A EphA4 AP mutant (Homo sapiens, UniProt P54764, D61A); assay: ELISA binding to immobilized ephrin-A5 Fc
# Sequence of D33A EphA4 AP mutant (P54764 30-209 D61A): as the sequence (P54764 30-209 limits assumed) above, with D32A counted along it
# How it was run: as §1
# [12] = target: F126A EphA4 AP mutant (Homo sapiens, UniProt P54764, F154A); assay: ELISA binding to immobilized ephrin-A5 Fc
# Sequence of F126A EphA4 AP mutant (P54764 30-209 F154A): as the sequence (P54764 30-209 limits assumed) above, with F125A counted along it
# How it was run: as §1
# [13] = target: T41A EphA4 AP mutant (Homo sapiens, UniProt P54764, T69A); assay: ELISA binding to immobilized ephrin-A5 Fc
# Sequence of T41A EphA4 AP mutant (P54764 30-209 T69A): as the sequence (P54764 30-209 limits assumed) above, with T40A counted along it
# How it was run: as §1
# [14] = target: M136A EphA4 AP mutant (Homo sapiens, UniProt P54764, M164A); assay: ELISA binding to immobilized ephrin-A5 Fc
# Sequence of M136A EphA4 AP mutant (P54764 30-209 M164A): as the sequence (P54764 30-209 limits assumed) above, with M135A counted along it
# How it was run: as §1
# [15] = target: V129A EphA4 AP mutant (Homo sapiens, UniProt P54764, V157A); assay: ELISA binding to immobilized ephrin-A5 Fc
# Sequence of V129A EphA4 AP mutant (P54764 30-209 V157A): as the sequence (P54764 30-209 limits assumed) above, with V128A counted along it
# How it was run: as §1
# [16] = target: M32A EphA4 AP mutant (Homo sapiens, UniProt P54764, M60A); assay: ELISA binding to immobilized ephrin-A5 Fc
# Sequence of M32A EphA4 AP mutant (P54764 30-209 M60A): as the sequence (P54764 30-209 limits assumed) above, with M31A counted along it
# How it was run: as §1
# [17] = target: I39A EphA4 AP mutant (Homo sapiens, UniProt P54764, I67A); assay: ELISA binding to immobilized ephrin-A5 Fc
# Sequence of I39A EphA4 AP mutant (P54764 30-209 I67A): as the sequence (P54764 30-209 limits assumed) above, with I38A counted along it
# How it was run: as §1
# [18] = target: D123A EphA4 AP mutant (Homo sapiens, UniProt P54764, D151A); assay: ELISA binding to immobilized ephrin-A5 Fc
# Sequence of D123A EphA4 AP mutant (P54764 30-209 D151A): as the sequence (P54764 30-209 limits assumed) above, with D122A counted along it
# How it was run: as §1
# [19] = target: R134A EphA4 AP mutant (Homo sapiens, UniProt P54764, R162A); assay: ELISA binding to immobilized ephrin-A5 Fc
# Sequence of R134A EphA4 AP mutant (P54764 30-209 R162A): as the sequence (P54764 30-209 limits assumed) above, with R133A counted along it
# How it was run: as §1
# [20] = target: A165S EphA4 AP mutant (Homo sapiens, UniProt P54764, A193S); assay: ELISA binding to immobilized ephrin-A5 Fc
# Sequence of A165S EphA4 AP mutant (P54764 30-209 A193S): as the sequence (P54764 30-209 limits assumed) above, with A164S counted along it
# How it was run: as §1
# [21] = read-out: inhibition of EphA4 AP binding to ephrin-A5 Fc
molecule,measurement,setting,value
KYLPYWPVLASL [KYL-Ala10],IC50 value relative to unmodified KYL (in words),[1],comparable to that of unmodified KYL
VTMEAINLAFPG [VTM],inhibition at 25 µM,[1]; [21],~80%
same,relative stability in mouse serum (in words),[2],more stable than KYL and APY
KYLPYWPVLSSL [KYL],inhibition at 5 µM,[1]; [21],~80%
KYLPYWPVLSAL [KYL-Ala11],IC50 value relative to unmodified KYL (in words),[1],comparable to that of unmodified KYL
KYLPYWPVLSSL [KYL peptide],Kd,[3],850 ± 150 nM
VTMEAINLAFPG [VTM peptide],Kd,[3],4700 ± 100 nM
VTMEAINLAFPA [VTM-Ala12],fold reduction of inhibitory potency against unmodified VTM,[4],< 2 fold
B1,effect of mutation on ephrin-A5 binding (in words),[5],severely impair
same,effect of mutation on ephrin-A5 binding (in words),[6],also affect ephrin-A5 binding
same,effect of mutation on ephrin-A5 binding (in words),[7],do not substantially affect
same,effect of mutation on ephrin-A5 binding (in words),[8],do not substantially affect
same,effect of mutation on ephrin-A5 binding (in words),[9],severely impair
same,effect of mutation on ephrin-A5 binding (in words),[10],also affect ephrin-A5 binding
same,effect of mutation on ephrin-A5 binding (in words),[11],also affect ephrin-A5 binding
same,effect of mutation on ephrin-A5 binding (in words),[12],severely impair
same,effect of mutation on ephrin-A5 binding (in words),[13],do not substantially affect; also recorded: does not affect ephrin-A5 binding
same,effect of mutation on ephrin-A5 binding (in words),[14],also affect ephrin-A5 binding
same,effect of mutation on ephrin-A5 binding (in words),[15],do not substantially affect
same,effect of mutation on ephrin-A5 binding (in words),[16],also affect ephrin-A5 binding
same,effect of mutation on ephrin-A5 binding (in words),[17],do not substantially affect
same,effect of mutation on ephrin-A5 binding (in words),[18],also affect ephrin-A5 binding
same,effect of mutation on ephrin-A5 binding (in words),[19],severely impair
same,effect of mutation on ephrin-A5 binding (in words),[20],also affect ephrin-A5 binding
